From ChEMBL document CHEMBL5724801, “EUbOPEN Chemogenomics Library - Multiplex” (2024)
“And” between values parts separate entries of the source, which are not always exact repeats. Identical values can stand only once.

Tested on: U2OS
Experiment: Multiplex assay against U2OS
Type: toxicity, cell-based
Conditions: human
In short: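 Live cells carried four stains from seeding: Hoechst33342, BioTracker Green Microtubule Cytoskeleton Dye, MitoTracker Red and Annexin V Alexa Fluor 680. They were imaged on a CQ1 microscope at 37°C and 5% CO2 after compound addition. Using CellPathfinder machine-learning gating, cells were split into Hoechst high-intensity objects or normal cells, normal cells into healthy, pyknosed or fragmented nuclei, and pyknosed cells into mitotic or apoptotic; tubulin, mitochondrial-mass and membrane-permeability phenotypes are per cents of healthy-nucleus cells.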

[1] = 12 h, 1 µM, compound concentration 1 uM
[2] = 12 h, 10 µM, compound concentration 10 uM
[3] = 24 h, 1 µM, compound concentration 1 uM
[4] = 24 h, 10 µM, compound concentration 10 uM
[5] = 48 h, 1 µM, compound concentration 1 uM
[6] = 48 h, 10 µM, compound concentration 10 uM

COC(c1ccccc1)(c1ccccc1)[C@H](Oc1nc(C)cc(C)n1)C(=O)O [AMBRISENTAN]
Population Apoptotic (%) [1]: 95% and 100%
Population Fragmented Nuclei (%) [1]: 26% and 21%
Population Healthy Nuclei (%) [1]: 62% and 72%
Population Hoechst High Intensity Objects (%) [1]: 2%
Population Membrane Permeable-Phenotype (%) [1]: 3% and 8%
Population Mitochondria Different-Phenotype (%) [1]: 0% and 3%
Population Mitotic Cells (%) [1]: 4% and 0%
Population Normal (%) [1]: 97%
Population Pyknosed Nuclei (%) [1]: 10% and 5%
Population Tubulin-Different-Phenotype (%) [1]: 1%
Total Cell Count [1]: 209 and 87
Population Apoptotic (%) [2]: 61% and 100%
Population Fragmented Nuclei (%) [2]: 28% and 19%
Population Healthy Nuclei (%) [2]: 63% and 72%
Population Hoechst High Intensity Objects (%) [2]: 2% and 0%
Population Membrane Permeable-Phenotype (%) [2]: 4%
Population Mitochondria Different-Phenotype (%) [2]: 2% and 0%
Population Normal (%) [2]: 97% and 99%
Population Pyknosed Nuclei (%) [2]: 7%
Population Tubulin-Different-Phenotype (%) [2]: 1% and 0%
Total Cell Count [2]: 232 and 104
Population Apoptotic (%) [3]: 95% and 100%
Population Fragmented Nuclei (%) [3]: 27% and 23%
Population Healthy Nuclei (%) [3]: 63% and 66%
Population Hoechst High Intensity Objects (%) [3]: 0%
Population Membrane Permeable-Phenotype (%) [3]: 4% and 1%
Population Mitochondria Different-Phenotype (%) [3]: 1% and 2%
Population Mitotic Cells (%) [3]: 4% and 0%
Population Normal (%) [3]: 99%
Population Pyknosed Nuclei (%) [3]: 8% and 10%
Population Tubulin-Different-Phenotype (%) [3]: 1%
Total Cell Count [3]: 248 and 111
Population Apoptotic (%) [4]: 84% and 80%
Population Fragmented Nuclei (%) [4]: 25% and 13%
Population Healthy Nuclei (%) [4]: 65% and 77%
Population Hoechst High Intensity Objects (%) [4]: 1% and 0%
Population Membrane Permeable-Phenotype (%) [4]: 7%
Population Mitochondria Different-Phenotype (%) [4]: 2%
Population Mitotic Cells (%) [4]: 16% and 20%
Population Normal (%) [4]: 98% and 100%
Population Pyknosed Nuclei (%) [4]: 9% and 8%
Population Tubulin-Different-Phenotype (%) [4]: 3% and 5%
Total Cell Count [4]: 273 and 115
Population Apoptotic (%) [5]: 89% and 93%
Population Fragmented Nuclei (%) [5]: 17%
Population Healthy Nuclei (%) [5]: 70% and 72%
Population Hoechst High Intensity Objects (%) [5]: 2%
Population Membrane Permeable-Phenotype (%) [5]: 2% and 0%
Population Mitochondria Different-Phenotype (%) [5]: 1%
Population Mitotic Cells (%) [5]: 10% and 6%
Population Normal (%) [5]: 97%
Population Pyknosed Nuclei (%) [5]: 11% and 10%
Population Tubulin-Different-Phenotype (%) [5]: 0%
Total Cell Count [5]: 333 and 151
Population Apoptotic (%) [6]: 87% and 81%
Population Fragmented Nuclei (%) [6]: 21% and 13%
Population Healthy Nuclei (%) [6]: 68% and 79%
Population Hoechst High Intensity Objects (%) [6]: 3% and 0%
Population Membrane Permeable-Phenotype (%) [6]: 4% and 2%
Population Mitochondria Different-Phenotype (%) [6]: 2% and 0%
Population Mitotic Cells (%) [6]: 12% and 18%
Population Normal (%) [6]: 96% and 100%
Population Pyknosed Nuclei (%) [6]: 10% and 6%
Population Tubulin-Different-Phenotype (%) [6]: 3% and 2%
Total Cell Count [6]: 388 and 174

COc1ccc2c(c1OCc1ccccc1)C[C@@H](C(=O)O)N(C(=O)C(c1ccccc1)c1ccccc1)C2 [OLODANRIGAN]
Population Apoptotic (%) [1]: 82% and 66%
Population Fragmented Nuclei (%) [1]: 31% and 18%
Population Healthy Nuclei (%) [1]: 59% and 75%
Population Hoechst High Intensity Objects (%) [1]: 2% and 3%
Population Membrane Permeable-Phenotype (%) [1]: 4% and 6%
Population Mitochondria Different-Phenotype (%) [1]: 0% and 4%
Population Mitotic Cells (%) [1]: 17% and 33%
Population Normal (%) [1]: 97% and 96%
Population Pyknosed Nuclei (%) [1]: 8% and 5%
Population Tubulin-Different-Phenotype (%) [1]: 1% and 2%
Total Cell Count [1]: 286 and 112
Population Apoptotic (%) [2]: 78% and 81%
Population Fragmented Nuclei (%) [2]: 30% and 26%
Population Healthy Nuclei (%) [2]: 64% and 63%
Population Hoechst High Intensity Objects (%) [2]: 1% and 0%
Population Membrane Permeable-Phenotype (%) [2]: 6% and 2%
Population Mitochondria Different-Phenotype (%) [2]: 1%
Population Mitotic Cells (%) [2]: 21% and 18%
Population Normal (%) [2]: 98% and 99%
Population Pyknosed Nuclei (%) [2]: 5% and 10%
Population Tubulin-Different-Phenotype (%) [2]: 2%
Total Cell Count [2]: 273 and 110
Population Apoptotic (%) [3]: 87% and 55%
Population Fragmented Nuclei (%) [3]: 25% and 18%
Population Healthy Nuclei (%) [3]: 64% and 74%
Population Hoechst High Intensity Objects (%) [3]: 0% and 2%
Population Membrane Permeable-Phenotype (%) [3]: 2% and 9%
Population Mitochondria Different-Phenotype (%) [3]: 0% and 6%
Population Normal (%) [3]: 99% and 97%
Population Pyknosed Nuclei (%) [3]: 10% and 6%
Population Tubulin-Different-Phenotype (%) [3]: 2% and 5%
Total Cell Count [3]: 311 and 143
Population Apoptotic (%) [4]: 83% and 50%
Population Fragmented Nuclei (%) [4]: 27% and 22%
Population Healthy Nuclei (%) [4]: 66% and 72%
Population Hoechst High Intensity Objects (%) [4]: 1% and 0%
Population Membrane Permeable-Phenotype (%) [4]: 4%
Population Mitochondria Different-Phenotype (%) [4]: 0% and 1%
Population Normal (%) [4]: 98% and 100%
Population Pyknosed Nuclei (%) [4]: 5% and 4%
Population Tubulin-Different-Phenotype (%) [4]: 1% and 2%
Total Cell Count [4]: 318 and 123
Population Apoptotic (%) [5]: 91% and 78%
Population Fragmented Nuclei (%) [5]: 22% and 14%
Population Healthy Nuclei (%) [5]: 70% and 77%
Population Hoechst High Intensity Objects (%) [5]: 3% and 4%
Population Membrane Permeable-Phenotype (%) [5]: 4% and 3%
Population Mitochondria Different-Phenotype (%) [5]: 1% and 3%
Population Mitotic Cells (%) [5]: 8% and 21%
Population Normal (%) [5]: 96% and 95%
Population Pyknosed Nuclei (%) [5]: 7%
Population Tubulin-Different-Phenotype (%) [5]: 2%
Total Cell Count [5]: 483 and 184
Population Apoptotic (%) [6]: 88% and 85%
Population Fragmented Nuclei (%) [6]: 20% and 18%
Population Healthy Nuclei (%) [6]: 71% and 77%
Population Hoechst High Intensity Objects (%) [6]: 1%
Population Membrane Permeable-Phenotype (%) [6]: 5% and 7%
Population Mitochondria Different-Phenotype (%) [6]: 1% and 6%
Population Mitotic Cells (%) [6]: 11% and 14%
Population Normal (%) [6]: 98%
Population Pyknosed Nuclei (%) [6]: 8% and 4%
Population Tubulin-Different-Phenotype (%) [6]: 3% and 5%
Total Cell Count [6]: 451 and 163
